Measurements: ChEMBL document CHEMBL1124420, “Structure-activity relationships of pyrimidine nucleosides as antiviral agents for human immunodeficiency virus type 1 in peripheral blood mononuclear cells” (J Med Chem, 1989)

How the values were obtained:
[1] = Cytotoxic effect in uninfected human peripheral blood mononuclear (PBM) cells
[2] = tested on: Human immunodeficiency virus 1; test: Antiviral activity against HIV I strain (LAV) in human peripheral blood mononuclear (PBM) cells; assay type: functional, organism-based
Outline: (§1)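 Human PBM cells from normal donors, mitogen-stimulated for 3 days (10⁶ cells/mL), were infected with HIV-1 LAV at about 100 TCID₅₀/mL. Drugs at various concentrations were added about 45 min post-infection, in fungizone-free medium. On day 5, virus was pelleted from the clarified supernatant and its reverse transcriptase activity measured. EC₅₀ came from the median effect method, and active compounds were retested with different donor cells.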

[3] = Antiviral activity against HIV I strain (LAV) in human peripheral blood mononuclear (PBM) cells; Range is 0.081 - 0.22; assay type: functional; outline: as §1
[4] = Antiviral activity against HIV I strain (LAV) in human peripheral blood mononuclear (PBM) cells; Range is 0.66 - 1.19; assay type: functional; outline: as §1
[5] = Antiviral activity against HIV I strain (LAV) in human peripheral blood mononuclear (PBM) cells; Range is 0.056 - 1.00; assay type: functional; outline: as §1
[6] = Antiviral activity against HIV I strain (LAV) in human peripheral blood mononuclear (PBM) cells; Range is 68.3 - 79.9; assay type: functional; outline: as §1
[7] = tested on: Moloney murine leukemia virus; test: Antiviral activity against Moloney murine leukemia virus; assay type: functional; conditions: read-out: ED50 (the source's name)
[8] = Antiviral activity against HIV-1 in human peripheral blood mononuclear (PBM) cells; assay type: functional; conditions: read-out: ED50 (the source's name)
[9] = Antiviral activity against HIV I strain (LAV) in human peripheral blood mononuclear (PBM) cells; Range is 0.18 - 0.46; assay type: functional
[10] = Antiviral activity against HIV I strain (LAV) in human peripheral blood mononuclear (PBM) cells; Range is 0.009 - 0.04; assay type: functional; outline: as §1
[11] = Antiviral activity against HIV I strain (LAV) in human peripheral blood mononuclear (PBM) cells; Range is 0.002 - 0.009; assay type: functional; outline: as §1

With `Cc1cn([C@H]2C[C@H](O)[C@@H](CN=[N+]=[N-])O2)c(=O)[nH]c1=O` the IC50 [1] was > 100 µM and the EC50 [2] was 8.6 µM.
For `Cc1cn([C@H]2C[C@H](I)[C@@H](CO)O2)c(=O)[nH]c1=O`, the IC50 [1] was > 100 µM and the EC50 [2] was 46.3 µM.
`O=c1ccn([C@H]2CC[C@@H](CO)O2)c(=O)[nH]1` gave an EC50 [2] of 96.8 µM.
In the case of `CCc1cn(C2C[C@@H](I)[C@@H](CO)O2)c(=O)[nH]c1=O` (stereo partly specified), the IC50 [1] is reported as > 100 µM and the EC50 [2] is reported as 86 µM.
In the case of `O=c1ccn(C2C[C@@H](I)[C@@H](CO)O2)c(=O)[nH]1` (stereo partly specified), the IC50 [1] is reported as > 100 µM and the EC50 [2] is reported as 12.1 µM.
In the case of `CCCc1cn(C2C[C@@H](N=[N+]=[N-])[C@@H](CO)O2)c(=O)[nH]c1=O` (stereo partly specified), the IC50 [1] is reported as > 100 µM and the EC50 [2] is reported as 63 µM.
In the case of `CCc1cn(C2C[C@@H](O)[C@@H](CN)O2)c(=O)[nH]c1=O` (stereo partly specified), the IC50 [1] is reported as > 10 µM and the EC50 [2] is reported as 94.3 µM.
For `[N-]=[N+]=N[C@@H]1CC(c2cnc(O)nc2O)O[C@@H]1CO` (stereo partly specified), the IC50 [1] was > 100 µM and the EC50 [2] was > 100 µM.
In the case of `[N-]=[N+]=N[C@H]1C[C@H](n2cc(Br)c(=O)[nH]c2=O)O[C@@H]1CO`, the IC50 [1] is reported as > 100 µM and the EC50 [2] is reported as 1.04 µM.
In the case of `Cc1cn([C@H]2C[C@H](N=[N+]=[N-])[C@@H](CO)O2)c(=O)nc1N`, the IC50 [1] is reported as > 200 µM and the EC50 [3] is reported as 0.081 µM.
With `[N-]=[N+]=N[C@H]1C[C@H](n2ccc(N)nc2=O)O[C@@H]1CO` the IC50 [1] was > 400 µM and the EC50 [4] was 0.66 µM.
With `CCc1cn([C@H]2C[C@H](N=[N+]=[N-])[C@@H](CO)O2)c(=O)[nH]c1=O` the IC50 [1] was 1000 µM and the EC50 [5] was 0.056 µM.
With `CCc1cn([C@H]2CC[C@@H](CO)O2)c(=O)[nH]c1=O` the IC50 [1] was > 100 µM and the EC50 [2] was 4.9 µM.
With `N[C@H]1C[C@H](n2ccc(=O)[nH]c2=O)O[C@@H]1CO` the IC50 [1] was > 100 µM and the EC50 [2] was 60 µM.
For `Nc1ncc([C@H]2CC[C@@H](CO)O2)c(O)n1`, the IC50 [1] was > 100 µM and the EC50 [2] was > 100 µM.
For `OC[C@@H]1C=C[C@H](c2cnc(O)nc2O)O1`, the IC50 [1] was > 100 µM and the EC50 [2] was > 100 µM.
In the case of `CCc1cn([C@H]2C=C[C@@H](CO)O2)c(=O)[nH]c1=O`, the IC50 [1] is reported as > 100 µM and the EC50 [2] is reported as 75.7 µM.
In the case of `Cc1cn([C@H]2C[C@H](O)[C@@H](CN)O2)c(=O)[nH]c1=O`, the IC50 [1] is reported as > 100 µM and the EC50 [2] is reported as 77.4 µM.
In the case of `[N-]=[N+]=N[C@@H]1CC(n2cc(I)c(=O)[nH]c2=O)O[C@@H]1CO` (stereo partly specified), the IC50 [1] is reported as > 100 µM and the EC50 [2] is reported as 1.14 µM.
With `CCc1cn(C2C[C@@H](N)[C@@H](CO)O2)c(=O)[nH]c1=O` (stereo partly specified) the IC50 [1] was > 100 µM and the EC50 [2] was 54.9 µM.
With `[N-]=[N+]=N[C@@H]1CC(n2cc(/C=C/Br)c(=O)[nH]c2=O)O[C@@H]1CO` (stereo partly specified) the IC50 [1] was > 100 µM and the EC50 [2] was > 100 µM.
For `CCc1cn(C2C[C@@H](O)[C@@H](CN=[N+]=[N-])O2)c(=O)[nH]c1=O` (stereo partly specified), the IC50 [1] was > 100 µM and the EC50 [2] was > 100 µM.
For `[N-]=[N+]=NC[C@H]1OC(n2ccc(=O)[nH]c2=O)C[C@H]1O` (stereo partly specified), the IC50 [1] was > 100 µM and the EC50 [2] was > 100 µM.
In the case of `NC[C@H]1OC(n2ccc(=O)[nH]c2=O)C[C@H]1O` (stereo partly specified), the IC50 [1] is reported as > 100 µM and the EC50 [2] is reported as > 100 µM.
With `Cc1cn([C@H]2CC[C@@H](CO)O2)c(=O)[nH]c1=O` the IC50 [1] was > 100 µM and the EC50 [2] was 0.17 µM.
In the case of `O=c1ccn([C@H]2C=C[C@@H](CO)O2)c(=O)[nH]1`, the IC50 [1] is reported as > 100 µM and the EC50 [6] is reported as 68.3 µM.
With `Cc1cn([C@H]2C[C@H](N)[C@@H](CO)O2)c(=O)[nH]c1=O` [3-AMINO- 3-DEOXYTHYMIDINE] the IC50 [1] was > 100 µM and the EC50 [2] was > 100 µM.
`[N-]=[N+]=N[C@H]1C[C@H](n2ccc(=O)[nH]c2=O)O[C@@H]1CO` [NAVURIDINE] gave an IC50 [1] of 1000 µM, an EC50 [7] of 52 µM and an EC50 [8] of 0.178 µM. The EC50 [9] was 0.18 µM.
In the case of `Cc1cn([C@H]2C=C[C@@H](CO)O2)c(=O)[nH]c1=O` [STAVUDINE], the IC50 [1] is reported as 70 µM and the EC50 [10] is reported as 0.009 µM.
With `Cc1cn([C@H]2C[C@H](N=[N+]=[N-])[C@@H](CO)O2)c(=O)[nH]c1=O` [ZIDOVUDINE] the IC50 [1] was 200 µM and the EC50 [11] was 0.002 µM.
